Data on four compounds can be found in ChEMBL document CHEMBL5532699, “Design, docking optimization, and evaluation of biotin-PEG4-1,8-naphthalimide as a potent and safe antitumor agent with dual targeting of ferroptosis and DNA” (RSC Med Chem, 2024).

SMILES strings stand for the structures.

Data set [1] in a line: Toxicity in nude mouse xenografted with human U-251 cells assessed as decrease in body weight at 25 mg/kg, ip administered once every two days for 21 days. It counts as organism-based. The conditions noted are these: in vivo, 504 h, time 21 day. The method in brief:
(§1)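 1×10^6 tumor cells injected s.c. into the right flank of nude mice. At mean tumor volume 60–80 mm³, animals randomized to vehicle or treatment groups (n = 6). Compound in 5% v/v DMSO/saline given i.p. every 2 days. Tumor size and weight recorded; volume = lw²/2 from length and width. Body weight tracked as the systemic toxicity index.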
Background: Xenograft models place foreign cells or tissue in a host animal.

The test system of data set [2] is U-251. Description: Antitumor activity against human U-251 cells xenografted in nude mouse assessed as tumor inhibition ratio at 25 mg/kg, ip administered once every two days for 21 days relative to control. It counts as functional. Particulars: U-251, 504 h, time 21 day. The method in brief: as §1
Data set [3] relates to U-251. Description: Antiproliferative activity against human U-251 cells incubated for 48 hrs by MTT assay. The format is functional, cell-based. The conditions noted are these: U-251, 48 h. The method in brief: (§2)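 Monolayer cells in DMEM with 10% FBS, penicillin and streptomycin, 37°C, 5% CO2. Exponentially growing cells were seeded in 96-well plates and exposed to compound for 48 h. MTT was then added for 4 h at 37°C. Medium was removed, formazan dissolved in DMSO, and OD read at 490 nm. Each plate had five replicate wells, and assays were repeated three times per line.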

Data set [4] can be described thus: Toxicity in nude mouse xenografted with human U-251 cells assessed as decrease in animal movement at 25 mg/kg, ip administered once every two days for 21 days. The format is organism-based. Particulars: in vivo, 504 h, time 21 day. The method in brief: as §1
For data set [5], the system named is A549. The experiment in a line: Antiproliferative activity against human A549 cells incubated for 48 hrs by MTT assay. It counts as functional, cell-based. Particulars: A549, 48 h. The method in brief:
as §2
On the technique in general: Formazan colour is commonly taken as a measure of viable cells.

The test system of data set [6] is HCT-116. The experiment in a line: Antiproliferative activity against human HCT-116 cells incubated for 48 hrs by MTT assay. The format is functional, cell-based. Particulars: HCT-116, 48 h. In outline:
as §2

For data set [7], the system named is MDA-MB-231. Description: Antiproliferative activity against human MDA-MB-231 cells incubated for 48 hrs by MTT assay. The format is functional, cell-based. Particulars: MDA-MB-231, 48 h. The method in brief:
as §2

A short description of data set [8]: Cytotoxicity against HK-2 cells incubated for 48 hrs by MTT assay. Particulars: human. The format is toxicity, cell-based. In outline:
as §2

Data set [9] concerns MGC-803. Description: Antitumor activity against human MGC-803 cells xenografted in nude mouse assessed as tumor inhibition ratio at 5 mg/kg, ip administered once every two days for 21 days relative to control. The format is functional. Particulars: MGC-803, 504 h, time 21 day. In outline:
(§3)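 1×10^6 tumour cells were injected subcutaneously into the right flank of nude mice. At a mean tumour volume of 60–80 mm³, mice were randomised into solvent control and treated groups (n = 6). Compound in 5% v/v DMSO/saline was given i.p. every 2 days. Tumour length and width were measured, V = lw²/2, and tumour weight was recorded.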

The subject of data set [10] is T-24. The experiment in a line: Antiproliferative activity against human T24 cells incubated for 48 hrs by MTT assay. The format is functional, cell-based. The conditions noted are these: T-24, 48 h. In outline: as §2
The nature of data set [11]: Cytotoxicity against HUVEC cells incubated for 48 hrs by MTT assay. The format is toxicity, cell-based. Particulars: human. In outline: as §2
The subject of data set [12] is U-251. Description: Antitumor activity against human U-251 cells xenografted in nude mouse assessed as tumor inhibition ratio at 5 mg/kg, ip administered once every two days for 21 days relative to control. It counts as functional. The conditions noted are these: U-251, 504 h, time 21 day. In outline: as §1
Data set [13] in a line: Toxicity in nude mouse xenografted with human MGC-803 cells assessed as pathological changes in heart at 5 mg/kg, ip administered once every two days for 21 days by H and E staining based analysis. The format is organism-based. Particulars: in vivo, 504 h, time 21 day. In outline:
(§4)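 Major organs from MGC-803 xenograft nude mice (i.p. dosing in 5% DMSO/saline every 2 days, n = 6) were stained with haematoxylin-eosin and examined at 200×.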

For data set [14], the system named is U-251. The experiment in a line: Antitumor activity against human U-251 cells xenografted in nude mouse assessed as tumor inhibition ratio at 10 mg/kg, ip administered once every two days for 21 days relative to control. The format is functional. Particulars: U-251, 504 h, time 21 day. The method in brief: as §3
Data set [15] in a line: Toxicity in nude mouse xenografted with human U-251 cells assessed as decrease in body weight at 10 mg/kg, ip administered once every two days for 21 days. It counts as organism-based. Particulars: in vivo, 504 h, time 21 day. In outline:
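Subcutaneous xenograft in nude mice (1×10^6 cells, right flank). At 60–80 mm³, mice were randomised (n = 6 per group) to solvent control or treatment. Compound in 5% v/v DMSO/saline was given i.p. once every 2 days. Body weight was recorded as the indicator of systemic toxicity.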

The nature of data set [16]: Metabolic stability in male CD-1 mouse liver microsomes assessed as half life at 2 uM incubated for 60 min in the presence of NADPH by LC-MS/MS analysis. It counts as ADME, Microsome. In outline:
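Male CD-1 mouse liver microsomes at 0.5 mg/mL final in 100 mM phosphate buffer, pH 7.4. Mixture was preincubated with 1 mM NADPH (PBS only for the negative control) for 10 min at 37°C. Reaction was started with test compound at 2 µM final. Aliquots were taken at 0.5, 15, 30, 45 and 60 min into cold methanol with internal standard, centrifuged, and the supernatant analysed by LC-MS/MS.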
In general terms: Microsomes from liver hold many membrane-bound enzymes, among them those of drug oxidation.

Data set [17] is described as follows: Toxicity in nude mouse xenografted with human MGC-803 cells assessed as pathological changes in lung at 5 mg/kg, ip administered once every two days for 21 days by H and E staining based analysis. It counts as organism-based. Particulars: in vivo, 504 h, time 21 day. In outline:
as §4

In data set [18] the test system is MGC-803. Description: Antiproliferative activity against human MGC-803 cells incubated for 48 hrs by MTT assay. It counts as functional, cell-based. Particulars: MGC-803, 48 h. In outline: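 Cells kept as monolayers in DMEM with 10% FBS, streptomycin and penicillin, 37°C, 5% CO₂. Exponentially growing cells seeded in 96-well plates, exposed 48 h, then MTT (10 mg/mL stock) for 4 h at 37°C. Medium removed, formazan dissolved in DMSO, OD read at 490 nm. Five wells per condition; each cell line run three times.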

A short description of data set [19]: Toxicity in nude mouse xenografted with human MGC-803 cells assessed as pathological changes in spleen at 5 mg/kg, ip administered once every two days for 21 days by H and E staining based analysis. The conditions noted are these: in vivo, 504 h, time 21 day. The format is organism-based. In outline: as §4
Data set [20] in a line: Toxicity in nude mouse xenografted with human U-251 cells assessed as decrease in animal movement at 10 mg/kg, ip administered once every two days for 21 days. It counts as organism-based. The conditions noted are these: in vivo, 504 h, time 21 day.
Data set [21] is described as follows: Toxicity in nude mouse xenografted with human MGC-803 cells assessed as pathological changes in liver at 5 mg/kg, ip administered once every two days for 21 days by H and E staining based analysis. The format is organism-based. Particulars: in vivo, 504 h, time 21 day. The method in brief:
as §4

In the case of `Cn1nnc2c(C(N)=O)ncn2c1=O` [TEMOZOLOMIDE], the Activity entry in [1] and in [4] was “Toxic” throughout. In addition, in data set [2], the inhibition in vivo (as a rule, the share of the control response that was lost under treatment) at 25 mg/kg was 74.2%. Also, the IC50 (in general, the point on the concentration scale where inhibition reaches its midpoint) in [3] is over 50 µM.
With `CN(C)CCN1C(=O)c2cccc3cc(N)cc(c23)C1=O` [AMONAFIDE], the IC50 in data set [5] was 12.4 µM; in [6], 25.7 µM; in data set [7] it was 21.1 µM; in [10], 7.94 µM; in data set [3], over 50 µM. Also, the IC50 at 48 h in [8] turned out to be 27.2 µM; in data set [11], 21.9 µM. Also, the inhibition in vivo at 5 mg/kg is 42.2% in data set [9] and 35.4% in [12].
As to `CN(C)CCN1C(=O)c2cccc3cc([N+](=O)[O-])cc(c23)C1=O` [MITONAFIDE], the half-inhibitory concentration (IC50) in data set [5] is 3.6 µM; in [6], 12.2 µM; in data set [7] it was 7.59 µM; in [3] it was 9.68 µM. Besides, the half-inhibitory concentration (IC50) at 48 h was determined as 2.13 µM in data set [8] and 5.9 µM in [11].
Take `CN(C)CCN1C(=O)c2cccc3c(N4CCNCC4)ccc(c23)C1=O`: the Activity entry was “Non-Toxic” in data set [13]; “Toxic” in data set [15]; “Non-Toxic” in data set [17]; “Non-Toxic” in [19]; “Toxic” in data set [20]; “Non-Toxic” in data set [21]. Moreover, the IC50 in [5] is 13.5 µM; in [6], 7.15 µM; in [7], 0.96 µM; in data set [18], 1.72 µM; in [10] it was 5.86 µM; in data set [3], 10.5 µM. The inhibition in vivo at 10 mg/kg in [14] is 71.5%. The figures for the IC50 at 48 h in data set [8] and in [11] were 6.38 µM and 1.99 µM, respectively. Moreover, in [16], the half-life (in general, how long it takes for the measured level to halve) at 2 µM was over 3.08 h. The inhibition in vivo at 5 mg/kg in data set [9] was determined as 40.3%.
